Laboratory results as given in ChEMBL document CHEMBL1123837, “1-Amino-substituted 4-methyl-5H-pyrido[3',4':4,5]pyrrolo[3,2-c]pyridines: a new class of antineoplastic agents” (J Med Chem, 1987).
Calls of active or inactive are those of the source. No cut-off for these calls is given here.

Assays:
[1] = tested on: Calf thymus DNA; assay: Binding affinity for DNA by ethidium bromide displacement assay; type: nucleic-acid assay; conditions: Bos taurus
In short: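 Competitive ethidium bromide displacement with calf thymus DNA at 10 µg/mL in 20 mM Na phosphate buffer, 0.1 M NaCl, 1 mM EDTA, pH 7.4. The apparent DNA affinity constant is given in 10^6 M^-1 ± standard deviation, from 6 values across two independent experiments.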

[2] = tested on: Mus musculus; assay: In vivo antitumor activity was evaluated on L1210 leukemia model and percent of treated/control of tumor cells was determined at 80 mg/kg dosage concentration.; type: functional
In short: (§1)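 Following NCI protocols, 10^5 viable L1210 leukemia cells were inoculated ip on day 0 into male or female CDF1 hybrid mice, 10 per test group. Compounds in distilled water were dosed ip (0.1 mL/10 g body weight) daily on days 1–5. T/C = median survival day of treated mice / median survival day of negative controls × 100.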

[3] = tested on: Mus musculus; assay: In vivo antitumor activity was evaluated on L1210 leukemia model and percent of treated/control of tumor cells was determined at 15 mg/kg dosage concentration.; type: functional; in short: as §1
[4] = tested on: Mus musculus; assay: In vivo antitumor activity was evaluated on L1210 leukemia model and percent of treated/control of tumor cells was determined at 2.5 mg/kg dosage concentration; type: functional; in short: as §1
[5] = tested on: Mus musculus; assay: In vivo antitumor activity was evaluated on L1210 leukemia model and percent of treated/control of tumor cells was determined at 30 mg/kg dosage concentration; type: functional; in short: as §1
[6] = tested on: Mus musculus; assay: In vivo antitumor activity was evaluated on L1210 leukemia model and percent of treated/control of tumor cells was determined at 5 mg/kg dosage concentration; type: functional; in short: as §1
[7] = tested on: Mus musculus; assay: In vivo antitumor activity was evaluated on L1210 leukemia model and percent of treated/control of tumor cells was determined at 60 mg/kg dosage concentration.; type: functional; in short: as §1
[8] = tested on: Mus musculus; assay: In vivo antitumor activity was determined against P388 leukemia cells expressed as number of; type: functional
In short: (§2)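 P388 leukemia, 10^6 viable cells inoculated ip on day 0 into CDF1 hybrid male or female mice, 10 mice per group. Compounds were given ip in distilled water (0.1 mL/10 g body weight) at various doses on days 1-5. Vehicle controls were treated the same way. NCI protocols were followed.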

[9] = tested on: Mus musculus; assay: In vivo antitumor activity was evaluated on L1210 leukemia model and number of survivors (animals) was determined at 15 mg/kg dosage concentration; number of survivors given as 0/10; type: functional
In short: (§3)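 L1210 leukemia, 10^5 viable cells inoculated ip on day 0 into CDF1 hybrid male or female mice, 10 mice per group. Compounds were given ip in distilled water (0.1 mL/10 g body weight) on days 1-5. Vehicle controls were treated the same way. NCI protocols were followed. T/C = median survival day of treated mice / median survival day of vehicle controls × 100.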

[10] = tested on: Mus musculus; assay: In vivo antitumor activity was evaluated on L1210 leukemia model and number of survivors (animals) was determined at 2.5 mg/kg dosage concentration; number of survivors given as 0/10; type: functional; in short: as §3
[11] = tested on: Mus musculus; assay: In vivo antitumor activity was evaluated on L1210 leukemia model and number of survivors (animals) was determined at 30 mg/kg dosage concentration; number of survivors given as 0/10; type: functional; in short: as §3
[12] = tested on: Mus musculus; assay: In vivo antitumor activity was evaluated on L1210 leukemia model and number of survivors (animals) was determined at 5 mg/kg dosage concentration; number of survivors given as 0/10; type: functional; in short: as §3
[13] = tested on: Mus musculus; assay: In vivo antitumor activity was evaluated on L1210 leukemia model and number of survivors (animals) was determined at 60 mg/kg dosage concentration; number of survivors given as 1/10; type: functional; in short: as §3
[14] = tested on: Mus musculus; assay: In vivo antitumor activity was evaluated on L1210 leukemia model and number of survivors (animals) was determined at 80 mg/kg dosage concentration; number of survivors given as 0/10; type: functional; in short: as §3
[15] = tested on: Mus musculus; assay: In vivo antitumor activity was evaluated on L1210 leukemia model and weight change in tumors was determined at 5 mg/kg dosage concentration; type: functional
[16] = tested on: Mus musculus; assay: In vivo antitumor activity was evaluated on L1210 leukemia model and weight change in tumors was determined at 60 mg/kg dosage concentration.; type: functional
[17] = tested on: Mus musculus; assay: In vivo antitumor activity was evaluated on L1210 leukemia model and weight change in tumors was determined at 80 mg/kg dosage concentration.; type: functional
[18] = tested on: Mus musculus; assay: In vivo antitumor activity was evaluated on L1210 leukemia model and weight change in tumors was determined at 30 mg/kg dosage concentration; type: functional
[19] = tested on: Mus musculus; assay: In vivo antitumor activity was evaluated on L1210 leukemia model and median survival day was determined at 15 mg/kg dosage concentration.; type: functional; in short: as §3
[20] = tested on: Mus musculus; assay: In vivo antitumor activity was evaluated on L1210 leukemia model and median survival day was determined at 2.5 mg/kg dosage concentration; type: functional; in short: as §3
[21] = tested on: Mus musculus; assay: In vivo antitumor activity was evaluated on L1210 leukemia model and median survival day was determined at 30 mg/kg dosage concentration; type: functional; in short: as §3
[22] = tested on: Mus musculus; assay: In vivo antitumor activity was evaluated on L1210 leukemia model and median survival day was determined at 60 mg/kg dosage concentration.; type: functional; in short: as §3
[23] = tested on: Mus musculus; assay: In vivo antitumor activity was evaluated on L1210 leukemia model and median survival day was determined at 80 mg/kg dosage concentration.; type: functional; in short: as §3
[24] = tested on: Mus musculus; assay: In vivo antitumor activity was evaluated on L1210 leukemia model and weight change in tumors was determined at 15 mg/kg dosage concentration.; type: functional
[25] = tested on: Mus musculus; assay: In vivo antitumor activity was evaluated on L1210 leukemia model and weight change in tumors was determined at 2.5 mg/kg dosage concentration; type: functional
[26] = tested on: Mus musculus; assay: In vivo antitumor activity was determined against P388 leukemia cells expressed as treated/control at the dosage of 10 mg/kg; type: functional
In short: as §1, with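 “10^6” for “10^5”, “P388” for “L1210”, “given” for “dosed”, “at various doses” for “daily”, “treated” for “treated mice”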

[27] = tested on: Mus musculus; assay: In vivo antitumor activity was determined against P388 leukemia cells expressed as treated/control at the dosage of 20 mg/kg; type: functional
In short: as §1, with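 “10^6” for “10^5”, “P388” for “L1210”, “given” for “dosed”, “at various doses” for “daily”, “treated” for “treated mice”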

[28] = tested on: Mus musculus; assay: In vivo antitumor activity was determined against P388 leukemia cells expressed as treated/control at the dosage of 40 mg/kg; type: functional
In short: as §1, with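 “10^6” for “10^5”, “P388” for “L1210”, “given” for “dosed”, “at various doses” for “daily”, “treated” for “treated mice”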

[29] = tested on: Mus musculus; assay: In vivo antitumor activity was determined against P388 leukemia cells expressed as treated/control at the dosage of 50 mg/kg; type: functional
In short: as §1, with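 “10^6” for “10^5”, “P388” for “L1210”, “given” for “dosed”, “at various doses” for “daily”, “treated” for “treated mice”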

[30] = tested on: Mus musculus; assay: In vivo antitumor activity was evaluated on L1210 leukemia model and median survival day was determined at 5 mg/kg dosage concentration; type: functional; in short: as §3
[31] = tested on: Mus musculus; assay: In vivo antitumor activity was evaluated on L1210 leukemia model and percent of treated/control of tumor cells was determined at 20 mg/kg dosage concentration; type: functional; in short: as §3
[32] = tested on: Mus musculus; assay: In vivo antitumor activity was determined against P388 leukemia cells expressed as number of animals survived; type: functional; in short: as §2
[33] = tested on: Mus musculus; assay: In vivo antitumor activity was evaluated on L1210 leukemia model and number of survivors (animals) was determined at 20 mg/kg dosage concentration; type: functional; in short: as §3
[34] = tested on: Mus musculus; assay: In vivo antitumor activity was evaluated on L1210 leukemia model and median survival day was determined at 20 mg/kg dosage concentration; type: functional; in short: as §3
[35] = tested on: Mus musculus; assay: In vivo antitumor activity was evaluated on L1210 leukemia model and weight change in tumors was determined at 20 mg/kg dosage concentration; type: functional
[36] = In vitro cytotoxicity against L1210 cells was determined after 48 hours of incubation; type: cell-based; conditions: mouse, read-out: ID50
In short: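 Exponentially growing L1210 cells were cultured in RPMI 1640 with 2 mM glutamine, penicillin/streptomycin and 10% fetal calf serum, under 5% CO2 at 37 °C. Drugs dissolved in distilled water were added to cells at 0.8 × 10^5 cells/mL for 48 h, then cells were counted. ID50 was estimated by regression of dose-response data, as the mean of two values from two independent experiments.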

[37] = tested on: Mus musculus; assay: In vivo antitumor activity was determined against P388 leukemia cells expressed as treated/control at the dose of 60 mg/kg; T = toxic at this dose; type: organism-based; design: dose 60 mg/kg
In short: as §1, with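 “10^6” for “10^5”, “P388” for “L1210”, “given” for “dosed”, “at various doses” for “daily”, “treated” for “treated mice”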

[38] = tested on: Mus musculus; assay: In vivo antitumor activity was determined against P388 leukemia cells expressed as treated/control at the dosage of (0.3-40)mg/kg; IA= inactive; type: functional, organism-based
In short: as §1, with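 “10^6” for “10^5”, “P388” for “L1210”, “given” for “dosed”, “at various doses” for “daily”, “treated” for “treated mice”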

[39] = tested on: Mus musculus; assay: In vivo antitumor activity was determined against P388 leukemia cells expressed as treated/control at the dose of 10 mg/kg; type: functional
In short: as §1, with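 “10^6” for “10^5”, “P388” for “L1210”, “given” for “dosed”, “at various doses” for “daily”, “treated” for “treated mice”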

[40] = tested on: Mus musculus; assay: In vivo antitumor activity was determined against P388 leukemia cells expressed as treated/control at the dose of 20 mg/kg; type: functional
In short: as §1, with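 “10^6” for “10^5”, “P388” for “L1210”, “given” for “dosed”, “at various doses” for “daily”, “treated” for “treated mice”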

[41] = tested on: Mus musculus; assay: In vivo antitumor activity was determined against P388 leukemia cells expressed as treated/control at the dose of 40 mg/kg; type: functional
In short: as §1, with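 “10^6” for “10^5”, “P388” for “L1210”, “given” for “dosed”, “at various doses” for “daily”, “treated” for “treated mice”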

[42] = tested on: Mus musculus; assay: In vivo antitumor activity was determined against P388 leukemia cells expressed as treated/control at the dose of 5 mg/kg; type: functional
In short: as §1, with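 “10^6” for “10^5”, “P388” for “L1210”, “given” for “dosed”, “at various doses” for “daily”, “treated” for “treated mice”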

CCN(CC)CCCNc1ncc(C)c2c1c1cnccc1n2C
K aff [1]: 40000 M⁻¹ | T/C [2]: 99% | T/C [3]: 149% | T/C [4]: 118% | T/C [5]: 187.5% | T/C [6]: 138% | T/C [7]: 196% | Survivors [8]: 3 | Survivors [9]: 0 | Survivors [10]: 0 | Survivors [11]: 0 | Survivors [12]: 0 | Survivors [13]: 1 | Survivors [14]: 0 | Weight changes [15]: -0.3 g | Weight changes [16]: -2.3 g | Weight changes [17]: -2.3 g | Weight changes [18]: 0.2 g | Median survival day [19]: 13.75 | Median survival day [20]: 10.9 | Median survival day [21]: 17.25 | Median survival day [22]: 18 | Median survival day [23]: 9.1 | Weight changes [24]: 0.8 g | Weight changes [25]: 0.7 g | T/C [26]: 147 | T/C [27]: 164 | T/C [28]: 172 | T/C [29]: 207 | Median survival day [30]: 12.75

O=c1[nH]cc(F)c(=O)[nH]1 [FLUOROURACIL]
T/C [31]: 196% | Survivors [32]: 0 | Survivors [33]: 10 | Median survival day [34]: 18 | Weight changes [35]: 0.1 g

CCN(CC)CCCNc1ncc(C)c2c1c1cnccc1n2CC
K aff [1]: 17000 M⁻¹ | CC50 at 48 h [36]: 1400 nM | T/C [37]: Toxic | T/C [38]: inactive

Cc1cnc(NCCCN(C)C)c2c3cnccc3n(C)c12
K aff [1]: 40000 M⁻¹ | T/C [39]: 150 | T/C [40]: 167 | T/C [41]: 173 | T/C [42]: 136
